Measured values reported in ChEMBL document CHEMBL1828500, “Synthesis and biological evaluation of dihydroindeno and indeno [1,2-e] [1,2,4]triazolo [3,4-b] [1,3,4]thiadiazines as antimicrobial agents” (2011).
≈ marks a conversion by molar mass, not a printed value.

Each compound was assayed on Penicillium sp. (assay: Antifungal activity against Penicillium sp. assessed as inhibition of mycelial growth at 4 mg/ml after 7 days). Details: 168 h, read-out: GI.
Format: functional
Method in brief: (§1)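 Poisoned food method. Molds grown on Sabouraud dextrose agar at 25 °C for 7 days to provide inocula. Molten SDA (45 °C) dosed with compound at 4.0 mg/mL in DMSO, then solidified. 8 mm fungal plugs from colony margins placed centrally. Incubated 25 °C for 7 days, in triplicate. % mycelial growth inhibition calculated from colony diameters versus DMSO control. Fluconazole served as positive control.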

Structure (SMILES) | inhibition of growth at 4000 µg/mL [%]
Cc1cccc2c1CC1Sc3nncn3N=C21 (stereo not drawn) | 62.5
CCCc1nnc2sc3cc4c(C)cccc4c-3nn12 | 65.5
CCc1nnc2n1N=C1c3ccccc3CC1S2 (stereo not drawn) | 57.7

The compounds below were run on Bacillus subtilis (assay: Antibacterial activity against Bacillus subtilis MTCC 121 at 2 mg/ml after 24 hrs by agar well diffusion method). Details: MTCC 121, 24 h, read-out: DIZ.
Format: functional
Method in brief: (§2)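 Cultures adjusted to 0.5 McFarland and left 15 min on agar for adsorption. 8 mm wells bored and loaded with compound at 2.0 mg/mL in DMSO. Incubated 37 °C for 24 h. Growth-inhibition zone diameter (mm) read with a zone scale and reported as the average. DMSO served as negative control and ciprofloxacin as positive control.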

Structure (SMILES) | zone of inhibition at 2000 µg/mL [mm]
Cc1cccc2c1CC1Sc3nncn3N=C21 (stereo not drawn) | 30.6
CCCc1nnc2sc3cc4c(C)cccc4c-3nn12 | 18.6
CCc1nnc2n1N=C1c3ccccc3CC1S2 (stereo not drawn) | 21.6

These compounds were tested on Pseudomonas aeruginosa (assay: Antibacterial activity against Pseudomonas aeruginosa MTCC 741 at 2 mg/ml after 24 hrs by agar well diffusion method). Details: MTCC 741, 24 h, read-out: DIZ.
Format: functional
Method in brief: as §2

Structure (SMILES) | zone of inhibition at 2000 µg/mL [mm]
Cc1cccc2c1CC1Sc3nncn3N=C21 (stereo not drawn) | 20.3
CCCc1nnc2sc3cc4c(C)cccc4c-3nn12 | 14.3
CCc1nnc2n1N=C1c3ccccc3CC1S2 (stereo not drawn) | 16

The compounds below were run on Bacillus subtilis (assay: Antibacterial activity against Bacillus subtilis MTCC 121 after 24 hrs by agar well diffusion method). Details: MTCC 121, 24 h.
Format: functional
Method in brief: (§3)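 MIC by modified agar well diffusion. Two-fold serial dilutions (DMSO stock diluted in sterile distilled water), range 256 to 0.5, placed in wells in triplicate. Agar was pre-seeded with 100 standardized inoculum at 10⁶ cfu/mL. Incubated aerobically at 37 °C for 24 h. MIC taken as lowest concentration giving a clear zone, i.e. complete growth inhibition.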

MIC [µg/mL] | Structure (SMILES)
2 (≈ 8.25 µM) | Cc1cccc2c1CC1Sc3nncn3N=C21 (stereo not drawn)
64 (≈ 227 µM) | CCCc1nnc2sc3cc4c(C)cccc4c-3nn12
32 (≈ 125 µM) | CCc1nnc2n1N=C1c3ccccc3CC1S2 (stereo not drawn)

The compounds below were run on Escherichia coli (assay: Antibacterial activity against Escherichia coli MTCC 1652 after 24 hrs by agar well diffusion method). Details: MTCC 1652, 24 h.
Format: functional
Method in brief: as §3

MIC [µg/mL] | Structure (SMILES)
32 (≈ 132 µM) | Cc1cccc2c1CC1Sc3nncn3N=C21 (stereo not drawn)
128 (≈ 453 µM) | CCCc1nnc2sc3cc4c(C)cccc4c-3nn12
64 (≈ 250 µM) | CCc1nnc2n1N=C1c3ccccc3CC1S2 (stereo not drawn)

These compounds were tested on Staphylococcus aureus (assay: Antibacterial activity against Staphylococcus aureus MTCC 96 after 24 hrs by agar well diffusion method). Details: MTCC 96, 24 h.
Format: functional
Method in brief: as §3

MIC [µg/mL] | Structure (SMILES)
8 (≈ 33 µM) | Cc1cccc2c1CC1Sc3nncn3N=C21 (stereo not drawn)
128 (≈ 453 µM) | CCCc1nnc2sc3cc4c(C)cccc4c-3nn12
16 (≈ 62.4 µM) | CCc1nnc2n1N=C1c3ccccc3CC1S2 (stereo not drawn)

These compounds were tested on Escherichia coli (assay: Antibacterial activity against Escherichia coli MTCC 1652 at 2 mg/ml after 24 hrs by agar well diffusion method). Details: MTCC 1652, 24 h, read-out: DIZ.
Format: functional
Method in brief: as §2

Structure (SMILES) | zone of inhibition at 2000 µg/mL [mm]
Cc1cccc2c1CC1Sc3nncn3N=C21 (stereo not drawn) | 22.3
CCCc1nnc2sc3cc4c(C)cccc4c-3nn12 | 15.6
CCc1nnc2n1N=C1c3ccccc3CC1S2 (stereo not drawn) | 18.3

The compounds below were run on Aspergillus flavus (assay: Antifungal activity against Aspergillus flavus assessed as inhibition of mycelial growth at 4 mg/ml after 7 days). Details: 168 h, read-out: GI.
Format: functional
Method in brief: as §1

Structure (SMILES) | inhibition of growth at 4000 µg/mL [%]
Cc1cccc2c1CC1Sc3nncn3N=C21 (stereo not drawn) | 65.5
CCCc1nnc2sc3cc4c(C)cccc4c-3nn12 | 65.5
CCc1nnc2n1N=C1c3ccccc3CC1S2 (stereo not drawn) | 55.5

What follows are compounds tested on Pseudomonas aeruginosa (assay: Antibacterial activity against Pseudomonas aeruginosa MTCC 741 after 24 hrs by agar well diffusion method). Details: MTCC 741, 24 h.
Format: functional
Method in brief: as §3

MIC [µg/mL] | Structure (SMILES)
32 (≈ 132 µM) | Cc1cccc2c1CC1Sc3nncn3N=C21 (stereo not drawn)
256 (≈ 907 µM) | CCCc1nnc2sc3cc4c(C)cccc4c-3nn12
128 (≈ 499 µM) | CCc1nnc2n1N=C1c3ccccc3CC1S2 (stereo not drawn)

The compounds below were run on Aspergillus niger (assay: Antifungal activity against Aspergillus niger assessed as inhibition of mycelial growth at 4 mg/ml after 7 days). Details: 168 h, read-out: GI.
Format: functional
Method in brief: as §1

Structure (SMILES) | inhibition of growth at 4000 µg/mL [%]
Cc1cccc2c1CC1Sc3nncn3N=C21 (stereo not drawn) | 63.3
CCCc1nnc2sc3cc4c(C)cccc4c-3nn12 | 68.8
CCc1nnc2n1N=C1c3ccccc3CC1S2 (stereo not drawn) | 58.8

These compounds were tested on Staphylococcus aureus (assay: Antibacterial activity against Staphylococcus aureus MTCC 96 at 2 mg/ml after 24 hrs by agar well diffusion method). Details: MTCC 96, 24 h, read-out: DIZ.
Format: functional
Method in brief: as §2

Structure (SMILES) | zone of inhibition at 2000 µg/mL [mm]
Cc1cccc2c1CC1Sc3nncn3N=C21 (stereo not drawn) | 26.3
CCCc1nnc2sc3cc4c(C)cccc4c-3nn12 | 16.3
CCc1nnc2n1N=C1c3ccccc3CC1S2 (stereo not drawn) | 25.3
